The values below come from ChEMBL document CHEMBL3421600, “Hupehenols A-E, selective 11β-hydroxysteroid dehydrogenase type 1 (11β-HSD1) inhibitors from Viburnum hupehense” (J Nat Prod, 2015).

Molecules are shown by their SMILES.

Assay [1] addresses 11-beta-hydroxysteroid dehydrogenase 1 (Homo sapiens, UniProt P28845). As to the kind of experiment: Inhibition of human 11beta-HSD1 overexpressed in microsomal fraction of HEK293 cells assessed as formation of [3H]-cortisol from [3H]-cortisone by scintillation proximity assay in presence of NADPH. Type of assay: cell-based. The method, boiled down:
(§1)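 Full-length human or murine 11β-HSD1 cDNA cloned into pcDNA3 and stably transfected into HEK-293 cells, selected with G418 (700 μg/mL). Microsomal fraction used as enzyme source. Microsomes incubated with NADPH, [3H]cortisone and compound. [3H]cortisol product captured by monoclonal antibody on protein A-coated SPA beads and read by scintillation proximity. IC50 reported.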
On the technique in general: SPA uses beads or plates that emit light when radiolabelled molecules are held near them.

The target in assay [2] is T1, 11-beta-hydroxysteroid dehydrogenase type 2 (Mus musculus, UniProt P51661).
T1 sequence (P51661 whole entry): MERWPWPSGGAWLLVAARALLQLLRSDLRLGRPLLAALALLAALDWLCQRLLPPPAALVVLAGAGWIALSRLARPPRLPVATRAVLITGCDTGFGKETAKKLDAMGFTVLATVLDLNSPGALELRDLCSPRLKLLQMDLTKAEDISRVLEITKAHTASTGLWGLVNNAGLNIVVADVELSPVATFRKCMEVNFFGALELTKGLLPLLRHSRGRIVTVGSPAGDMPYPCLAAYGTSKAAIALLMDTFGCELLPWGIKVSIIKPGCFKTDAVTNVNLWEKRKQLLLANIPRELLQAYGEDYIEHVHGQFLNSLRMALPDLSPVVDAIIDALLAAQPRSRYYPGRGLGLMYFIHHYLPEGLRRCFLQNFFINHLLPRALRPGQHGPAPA
Put plainly: Inhibition of mouse 11beta-HSD2 overexpressed in microsomal fraction of HEK293 cells using [3H]-cortisol as substrate by scintillation proximity assay in presence of NAD+. In short, it runs like this:
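Enzyme was murine 11β-HSD2 full-length cDNA in pcDNA3, stably expressed in HEK-293 cells selected with G418 (700 μg/mL). Microsomes from these cells were incubated with [3H]cortisol, NAD+ and compound. Activity was read by scintillation proximity assay and IC50 reported.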

For assay [3], the target named is 11-beta-hydroxysteroid dehydrogenase 1 (Mus musculus, UniProt P50172). Put plainly: Inhibition of mouse 11beta-HSD1 overexpressed in microsomal fraction of HEK293 cells assessed as formation of [3H]-cortisol from [3H]-cortisone by scintillation proximity assay in presence of NADPH. The assay is classed as cell-based. The method, boiled down:
as §1

Assay [4] deals with T2, 11-beta-hydroxysteroid dehydrogenase type 2 (Homo sapiens, UniProt P80365).
T2 sequence (P80365 whole entry): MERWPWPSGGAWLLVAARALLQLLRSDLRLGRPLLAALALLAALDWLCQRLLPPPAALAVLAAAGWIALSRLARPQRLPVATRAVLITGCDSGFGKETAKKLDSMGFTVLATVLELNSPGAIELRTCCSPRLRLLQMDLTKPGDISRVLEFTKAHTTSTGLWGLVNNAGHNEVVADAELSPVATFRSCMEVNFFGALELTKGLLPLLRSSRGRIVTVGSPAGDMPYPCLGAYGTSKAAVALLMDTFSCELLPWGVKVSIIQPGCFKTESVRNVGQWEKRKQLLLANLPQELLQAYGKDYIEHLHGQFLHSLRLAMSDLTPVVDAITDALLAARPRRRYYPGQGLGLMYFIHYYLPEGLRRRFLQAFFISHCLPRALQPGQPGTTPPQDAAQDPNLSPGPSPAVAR
As to the kind of experiment: Inhibition of human 11beta-HSD2 overexpressed in microsomal fraction of HEK293 cells using [3H]-cortisol as substrate by scintillation proximity assay in presence of NAD+.

11-beta-hydroxysteroid dehydrogenase 1 (Mus musculus, UniProt P50172), sequence (P50172 whole entry): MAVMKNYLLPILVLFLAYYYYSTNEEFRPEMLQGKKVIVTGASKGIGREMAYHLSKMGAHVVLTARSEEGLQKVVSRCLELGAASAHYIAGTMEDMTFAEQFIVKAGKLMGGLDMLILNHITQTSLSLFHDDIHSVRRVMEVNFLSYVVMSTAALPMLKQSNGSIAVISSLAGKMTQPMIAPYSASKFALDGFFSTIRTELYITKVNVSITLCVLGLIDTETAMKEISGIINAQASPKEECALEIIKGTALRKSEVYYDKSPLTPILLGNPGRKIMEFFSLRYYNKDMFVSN
11-beta-hydroxysteroid dehydrogenase 1 (Homo sapiens, UniProt P28845), sequence (P28845 whole entry): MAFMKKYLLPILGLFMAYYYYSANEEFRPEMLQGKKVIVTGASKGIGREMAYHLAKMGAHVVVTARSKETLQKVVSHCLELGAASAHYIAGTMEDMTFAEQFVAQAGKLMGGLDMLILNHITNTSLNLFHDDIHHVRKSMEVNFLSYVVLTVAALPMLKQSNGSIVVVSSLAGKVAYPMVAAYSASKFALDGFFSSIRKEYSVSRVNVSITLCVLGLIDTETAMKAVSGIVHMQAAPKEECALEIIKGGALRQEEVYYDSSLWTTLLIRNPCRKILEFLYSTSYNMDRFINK

The IC50 is the concentration that gives 50% inhibition. In the case of `CO[C@@H]1CC(=O)[C@]2(C)[C@@H]1[C@H](OC(C)=O)C[C@@H]1[C@@]3(C)CC[C@H](O)C(C)(C)[C@@H]3CC[C@]12C`, the IC50 amounted to 15.3 nM in assay [1], 155 µM in assay [2] and 3.3 µM in assay [3].

On to `CO[C@@H]1CC(=O)[C@]2(C)[C@@H]1[C@H](O)C[C@@H]1[C@@]3(C)CC[C@H](O)C(C)(C)[C@@H]3CC[C@]12C`, for which the IC50 was found to be 194 nM in assay [1], 292 µM in assay [2] and 2.8 µM in assay [3].

As to `CC(=O)O[C@@H]1C[C@@H]2[C@@]3(C)CC[C@H](O)C(C)(C)[C@@H]3CC[C@@]2(C)[C@]2(C)C(=O)C=C[C@@H]12`, the values for the IC50 in assay [1], in assay [2] and in assay [3] were 34.1 nM, 217 µM and 7.2 µM, respectively.

As to `CC(=O)O[C@@H]1C[C@@H]2[C@@]3(C)CC[C@H](O)C(C)(C)[C@@H]3CC[C@@]2(C)[C@]2(C)C(=O)C[C@@H](O)[C@@H]12`, the figures for the IC50 in assay [1], in assay [2] and in assay [3] were 75.5 nM, more than 1000 µM and 4.7 µM, respectively.

Turning to `CC1(C)[C@@H](O)CC[C@]2(C)[C@H]3C[C@@H](O)[C@@H]4C=CC(=O)[C@@]4(C)[C@]3(C)CC[C@@H]12`, the IC50 is 395 nM in assay [1], 284 µM in assay [4], more than 1000 µM in assay [2] and 2.9 µM in assay [3].
